# Screening results: PubChem, several laboratories
# Hits are enriched below; roughly 1.5% of the tested compounds scored in any of these assays.
# FID counter = counter-screen for HCV NS3 helicase inhibitors: DNA intercalator displacement; DNA fluorescent intercalator displacement, fluorescence; inhibition, % at 7.9 µM; 290,000 compounds, 0.17% hits; in the data active means inhibition above about 37%;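 further: 0% = vehicle and 100% = reference compound; higher means more ethidium bromide displaced from hairpin DNA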
# NRP1-CendR mod = modulators of CendR peptide binding to human neuropilin-1 | O14786 | FAM-RPARPAR peptide binding to NRP-1, fluorescence polarization | inhibition, % at 25 µM | 360,000 compounds, 0.85% hits | AID 602438;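 active means inhibition or corrected inhibition above about 18%, plus a signal ratio from 0.5 to 1.5, limit read from the data, passing the limit was not always enough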
# Target sequence (O14786 whole entry, looked up): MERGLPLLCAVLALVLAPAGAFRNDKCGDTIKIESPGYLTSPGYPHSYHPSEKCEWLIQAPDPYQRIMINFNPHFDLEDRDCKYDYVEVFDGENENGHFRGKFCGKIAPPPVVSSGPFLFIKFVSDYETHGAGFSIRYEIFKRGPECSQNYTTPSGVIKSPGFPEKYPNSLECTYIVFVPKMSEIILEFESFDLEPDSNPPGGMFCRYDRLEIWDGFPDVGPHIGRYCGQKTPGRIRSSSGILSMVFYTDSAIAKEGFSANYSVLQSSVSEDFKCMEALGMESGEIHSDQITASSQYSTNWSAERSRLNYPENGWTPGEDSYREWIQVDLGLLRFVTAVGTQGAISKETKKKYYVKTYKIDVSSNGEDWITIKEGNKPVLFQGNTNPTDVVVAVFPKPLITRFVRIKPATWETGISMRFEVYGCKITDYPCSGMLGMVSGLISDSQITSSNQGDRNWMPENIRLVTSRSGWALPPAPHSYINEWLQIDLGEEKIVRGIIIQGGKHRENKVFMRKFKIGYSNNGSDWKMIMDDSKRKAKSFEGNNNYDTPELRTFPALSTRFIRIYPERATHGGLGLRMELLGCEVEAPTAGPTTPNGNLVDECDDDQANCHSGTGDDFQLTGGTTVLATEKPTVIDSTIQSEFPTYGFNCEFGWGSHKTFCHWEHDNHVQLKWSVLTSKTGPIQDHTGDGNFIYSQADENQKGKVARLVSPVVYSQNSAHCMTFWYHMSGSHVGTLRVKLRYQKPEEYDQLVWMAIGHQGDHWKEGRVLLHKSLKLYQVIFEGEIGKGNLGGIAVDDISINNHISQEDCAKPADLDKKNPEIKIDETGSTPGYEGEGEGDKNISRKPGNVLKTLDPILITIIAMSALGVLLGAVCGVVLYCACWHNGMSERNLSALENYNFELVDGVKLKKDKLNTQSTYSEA
# core dimer inh = blocks dimerization of HCV core protein; TR-FRET GST/Flag-core106 dimerization, 1536-well; inhibition, % at 5 µM; 300,000 compounds, 0.33% hits;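 active means inhibition above the mean of all tested compounds plus 3 SD, set per screening campaign, cut at about 45% in these data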
#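 Material: Tagged HCV core106 pair (GST and Flag) | Amount: GST-core106 13.5 nM, Flag-core106 17 nM | Medium: KF-containing HEPES buffer, pH 7.45, DTT, CHAPS, BSA | Reagent: Eu donor and XL665 acceptor anti-tag antibodies | Schedule: 4 h at 22.5 °C | Technique: Time-resolved FRET, ex 340 nm, em 617 and 671 nm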
# MEX-5 binding = C. elegans MEX-5 TCR-2 RNA binding activity | Q9XUB2 | MEX-5/FITC-TCR2 RNA binding, fluorescence polarization; active compounds read low | activity score (negative = inhibition of binding), % at 10 µM | 300,000 compounds, 0.38% hits | AID 1832;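 active means inhibition past about -25% in most replicates, and total fluorescence under double the plate's negative control median, limit read from the data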;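 further: 0% = DMSO and -100% = 5 µM competing unlabeled TCR2 RNA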
# * marks the source's active call; other numbers are inactive results; / = no result shown.
SMILES,FID counter,NRP1-CendR mod,core dimer inh,MEX-5 binding
C[C@@H]1CN([C@H](C)CO)C(=O)CCCn2nncc2CO[C@H]1CN(C)C(=O)NC1CCCCC1,/,11,/,/
CC1=C(C(=O)Nc2cc(C(=O)NCc3ccccc3)ccc2C)SCCO1,/,0,/,/
C#CCOCCOCCOCCNc1nc(N2CCN(C(=O)[C@H]([C@@H](C)CC)n3cc([C@@H](N)CC(C)C)nn3)CC2)nc(N2CCN(C(=O)[C@H](CCCCN)n3cc([C@@H](N)CO)nn3)CC2)n1,38*,13,-15,3
C=CCn1c(COc2ccc(CC)cc2)nnc1SC/C(O)=C(\C#N)c1nc2ccccc2[nH]1,-12,-24,70*,-1
CCOC(=O)CCCCCC(=O)Nc1ccc2c(c1)C(=O)N([C@@H](C)CO)C[C@H](C)[C@H](CN(C)C(=O)Nc1ccc(F)cc1)OCCCC[C@H](C)O2,/,-8,/,/
ClCc1nc2ccccc2n1Cc1ccccc1,9,6,-12,-66*
C[C@H](CO)N1C[C@H](C)[C@@H](CN(C)S(=O)(=O)c2cn(C)cn2)OCc2cnnn2CCCC1=O,/,-10,/,/
COc1ccc(C(=O)Nc2nc(C)cc(C)n2)cc1,5,4,-2,1
C[C@H](c1ccccc1)N1C[C@@H](COCc2ccccc2)Oc2cc(N3CC[C@@H](N(C)C)C3)ccc2S1(=O)=O,/,3,/,/
CC(O)CC(=O)OC[C@]12CC[C@H]3[C@@](C)(CC[C@H]4C(C)(C)CCC[C@]34C)[C@@H]1CC(C1=CC(=O)OC1O)O2 (stereo partly specified),/,-146,/,/
C#CCOCCOCCOCCNc1nc(N2CCN(C(=O)[C@H]([C@@H](C)CC)n3cc([C@@H](N)Cc4ccc(O)cc4)nn3)CC2)nc(N2CCN(C(=O)[C@H](Cc3cc4ccccc4[nH]3)n3cc([C@@H](N)CC(C)C)nn3)CC2)n1,/,5,-15,/
Cc1cccc(C(=O)OCC(=O)Nc2c(C)n(C)n(-c3ccccc3)c2=O)c1,/,19*,/,/
COCCn1c(=O)[nH]c(=O)c2c1nc(-c1ccc(-c3ccc(Cl)cc3[N+](=O)[O-])o1)n2Cc1ccccc1,-25,-21,55*,-2
O=C(NCc1cc(C(F)(F)F)cc(C(F)(F)F)c1)C1CC(c2ccccc2F)=NO1 (stereo unspecified),/,28*,-1,1
C[C@H]1CCC[C@]2(O[C@@H](CCO)C[C@@H](O)[C@@H]2O)O1,/,5,7,0
CC(C)C[C@@H](CNCC(=O)[C@H](Cc1c[nH]c2ccccc12)NC(=O)c1[nH]cnc1C(=O)N[C@@H](C)CN)NC(=O)c1nc[nH]c1C(=O)N[C@@H](C)C(=O)O,/,-17,/,/
Nc1sccc1C(=O)N1CCN(c2ccccc2)CC1,/,-4,/,/
O=C(O)c1cc2nc(-c3cccs3)cc(C(F)(F)F)n2n1,12,29*,8,-7
Cc1n[nH]c(=S)c2nn(-c3cccc(Cl)c3)c(C)c12,-2,/,/,-32*
O=C(Nc1cc([N+](=O)[O-])c2[nH]c(=O)c3ccccc3c2c1)C(F)(F)F,/,0,/,/
CC1(C(=O)NS(=O)(=O)Cc2cccc(Cl)c2)CCN1C(=O)C1(c2ccc(Cl)cc2)CCC1 (stereo unspecified),/,0,/,/
O=c1c2ccccc2oc2ccc(NCCCn3ccnc3)cc12,12,-21,-9,-27*
COc1ccc(C(=O)N2c3ccccc3C(=O)OC2c2ccc3c(c2)OCO3)cc1 (stereo unspecified),-1,21*,14,-1
c1ccc(COc2cccc(-c3cc4nc(NCc5cccs5)ccn4n3)c2)cc1,/,-16,/,/
O=C(N/N=C/c1ccoc1)c1ccccc1O,-7,0,-8,-1
SMILES,FID counter,NRP1-CendR mod,core dimer inh,MEX-5 binding
CC1CCCN(S(=O)(=O)c2cc3c4c(c2)CCN4C(=O)CC3)C1 (stereo unspecified),/,5,7,-1
OC(c1ccccc1)c1ncc(-c2ccccc2F)[nH]1 (stereo unspecified),/,11,/,/
Cc1cc(C)cc(C(=O)NCC(=O)N2CCC(C(N)=O)CC2)c1,/,-2,/,/
Cc1ccnc(NC(=O)CCC(=O)N(CC(=O)NC2CCCCC2)Cc2ccccc2)c1,0,31*,2,2
Cc1cccc(NC(=S)/N=C(\N)Nc2nc(C)c3ccc(C)cc3n2)c1,3,1,48*,2
O=C(Cc1ccccc1)NCC(=O)N1CCN(c2ccccc2)CC1,-17,27*,11,-1
COc1cc(-c2csc(C)n2)ccc1O,3,4,-2,1
C#CCOCCOCCOCCNc1nc(N2CCN(C(=O)[C@H](CCCCN)n3cc([C@@H](N)CC(C)C)nn3)CC2)nc(N2CCN(C(=O)[C@H](CCCCN)n3cc([C@@H](N)CC(C)C)nn3)CC2)n1,58*,-24,-18,3
COC(=O)CCCC1=CC2=C(c3ccccc3)C(=O)C(C)(OC(=O)C3CCCC3)C(=O)C2=CN1C1CCCCC1 (stereo unspecified),/,1,14,-2
COC(=O)COc1ccc2cc(-c3ccc(OC)cc3)c(=O)oc2c1,-17,20*,3,0
N#Cc1cccc(C(=O)C(=O)N2CCN(C(=O)OCc3ccccc3)CC2)c1,/,13,/,/
Cc1ccc(NC(=O)CN(C)CC(=O)Nc2ccc3c(c2)OCO3)cc1,/,22*,/,/
